# Data taken from ChEMBL document CHEMBL4689842, “EUbOPEN Chemogenomics Library wave 1” (2021).
# Test system: Fibroblast
# Test: Multiplex assay against human fibroblast
# Assay type: toxicity, cell-based
# Summary of the method: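 On a CQ1 microscope at 37°C and 5% CO2, live cells were imaged after compound addition. They had been stained at seeding with Hoechst33342, BioTracker Green Microtubule Cytoskeleton Dye, MitoTracker Red and Annexin V Alexa Fluor 680. CellPathfinder machine-learning gating assigned cells to Hoechst high-intensity objects or normal cells, normal cells to healthy, pyknosed or fragmented nuclei, and pyknosed cells to mitotic or apoptotic. Tubulin, mitochondrial-mass and membrane-permeability phenotypes are per cents of healthy-nucleus cells.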
# [1] = 12 h, 1 µM, compound concentration 1 uM, replicate 1
# [2] = 12 h, 1 µM, compound concentration 1 uM, replicate 2
# [3] = 12 h, 10 µM, compound concentration 10 uM, replicate 1
# [4] = 12 h, 10 µM, compound concentration 10 uM, replicate 2
# [5] = 24 h, 1 µM, compound concentration 1 uM, replicate 1
# [6] = 24 h, 1 µM, compound concentration 1 uM, replicate 2
# [7] = 24 h, 10 µM, compound concentration 10 uM, replicate 1
# [8] = 24 h, 10 µM, compound concentration 10 uM, replicate 2
# [9] = 48 h, 1 µM, compound concentration 1 uM, replicate 1
# [10] = 48 h, 1 µM, compound concentration 1 uM, replicate 2
# [11] = 48 h, 10 µM, compound concentration 10 uM, replicate 1
# [12] = 48 h, 10 µM, compound concentration 10 uM, replicate 2
smiles,measurement,setting,value
Cc1cn(-c2cc(NC(=O)c3ccc(C)c(Nc4nccc(-c5cccnc5)n4)c3)cc(C(F)(F)F)c2)cn1 [NILOTINIB],Population Apoptotic (%),[1],62%
same,Population Fragmented Nuclei (%),[1],36%
same,Population Healthy Nuclei (%),[1],29%
same,Population Hoechst High Intensity Objects (%),[1],8%
same,Population Membrane Permeable-Phenotype (%),[1],16%
same,Population Mitochondria Different-Phenotype (%),[1],20%
same,Population Mitotic Cells (%),[1],37%
same,Population Normal (%),[1],91%
same,Population Pyknosed Nuclei (%),[1],34%
same,Population Tubulin-Different-Phenotype (%),[1],83%
same,Total Cell Count,[1],160
same,Population Apoptotic (%),[2],25%
same,Population Fragmented Nuclei (%),[2],1%
same,Population Healthy Nuclei (%),[2],86%
same,Population Membrane Permeable-Phenotype (%),[2],1%
same,Population Mitochondria Different-Phenotype (%),[2],18%
same,Population Mitotic Cells (%),[2],75%
same,Population Pyknosed Nuclei (%),[2],11%
same,Population Tubulin-Different-Phenotype (%),[2],10%
same,Total Cell Count,[2],66
same,Population Apoptotic (%),[3],78%
same,Population Fragmented Nuclei (%),[3],42%
same,Population Healthy Nuclei (%),[3],46%
same,Population Hoechst High Intensity Objects (%),[3],44%
same,Population Membrane Permeable-Phenotype (%),[3],4%
same,Population Mitochondria Different-Phenotype (%),[3],0%
same,Population Mitotic Cells (%),[3],21%
same,Population Normal (%),[3],55%
same,Population Pyknosed Nuclei (%),[3],10%
same,Population Tubulin-Different-Phenotype (%),[3],2%
same,Total Cell Count,[3],2441
same,Population Apoptotic (%),[4],33%
same,Population Fragmented Nuclei (%),[4],18%
same,Population Healthy Nuclei (%),[4],72%
same,Population Hoechst High Intensity Objects (%),[4],7%
same,Population Mitochondria Different-Phenotype (%),[4],61%
same,Population Mitotic Cells (%),[4],66%
same,Population Normal (%),[4],92%
same,Population Pyknosed Nuclei (%),[4],9%
same,Population Tubulin-Different-Phenotype (%),[4],63%
same,Total Cell Count,[4],73
same,Population Apoptotic (%),[5],56%
same,Population Fragmented Nuclei (%),[5],32%
same,Population Healthy Nuclei (%),[5],29%
same,Population Hoechst High Intensity Objects (%),[5],13%
same,Population Membrane Permeable-Phenotype (%),[5],17%
same,Population Mitochondria Different-Phenotype (%),[5],32%
same,Population Mitotic Cells (%),[5],43%
same,Population Normal (%),[5],86%
same,Population Pyknosed Nuclei (%),[5],38%
same,Population Tubulin-Different-Phenotype (%),[5],92%
same,Total Cell Count,[5],159
same,Population Apoptotic (%),[6],40%
same,Population Fragmented Nuclei (%),[6],14%
same,Population Healthy Nuclei (%),[6],79%
same,Population Hoechst High Intensity Objects (%),[6],5%
same,Population Membrane Permeable-Phenotype (%),[6],2%
same,Population Mitochondria Different-Phenotype (%),[6],20%
same,Population Mitotic Cells (%),[6],60%
same,Population Normal (%),[6],94%
same,Population Pyknosed Nuclei (%),[6],5%
same,Population Tubulin-Different-Phenotype (%),[6],12%
same,Total Cell Count,[6],67
same,Population Apoptotic (%),[7],77%
same,Population Fragmented Nuclei (%),[7],45%
same,Population Healthy Nuclei (%),[7],45%
same,Population Hoechst High Intensity Objects (%),[7],50%
same,Population Membrane Permeable-Phenotype (%),[7],3%
same,Population Mitochondria Different-Phenotype (%),[7],0%
same,Population Mitotic Cells (%),[7],22%
same,Population Normal (%),[7],49%
same,Population Pyknosed Nuclei (%),[7],9%
same,Population Tubulin-Different-Phenotype (%),[7],2%
same,Total Cell Count,[7],2873
same,Population Apoptotic (%),[8],0%
same,Population Fragmented Nuclei (%),[8],12%
same,Population Healthy Nuclei (%),[8],83%
same,Population Hoechst High Intensity Objects (%),[8],2%
same,Population Membrane Permeable-Phenotype (%),[8],1%
same,Population Mitochondria Different-Phenotype (%),[8],42%
same,Population Mitotic Cells (%),[8],100%
same,Population Normal (%),[8],97%
same,Population Pyknosed Nuclei (%),[8],4%
same,Population Tubulin-Different-Phenotype (%),[8],30%
same,Total Cell Count,[8],93
same,Population Apoptotic (%),[9],67%
same,Population Fragmented Nuclei (%),[9],32%
same,Population Healthy Nuclei (%),[9],40%
same,Population Hoechst High Intensity Objects (%),[9],16%
same,Population Membrane Permeable-Phenotype (%),[9],10%
same,Population Mitochondria Different-Phenotype (%),[9],29%
same,Population Mitotic Cells (%),[9],32%
same,Population Normal (%),[9],83%
same,Population Pyknosed Nuclei (%),[9],26%
same,Population Tubulin-Different-Phenotype (%),[9],72%
same,Total Cell Count,[9],138
same,Population Apoptotic (%),[10],100%
same,Population Fragmented Nuclei (%),[10],19%
same,Population Healthy Nuclei (%),[10],79%
same,Population Hoechst High Intensity Objects (%),[10],11%
same,Population Membrane Permeable-Phenotype (%),[10],5%
same,Population Mitochondria Different-Phenotype (%),[10],2%
same,Population Mitotic Cells (%),[10],0%
same,Population Normal (%),[10],89%
same,Population Pyknosed Nuclei (%),[10],1%
same,Population Tubulin-Different-Phenotype (%),[10],5%
same,Total Cell Count,[10],100
same,Population Apoptotic (%),[11],47%
same,Population Fragmented Nuclei (%),[11],45%
same,Population Healthy Nuclei (%),[11],43%
same,Population Hoechst High Intensity Objects (%),[11],61%
same,Population Membrane Permeable-Phenotype (%),[11],4%
same,Population Mitochondria Different-Phenotype (%),[11],0%
same,Population Mitotic Cells (%),[11],52%
same,Population Normal (%),[11],38%
same,Population Pyknosed Nuclei (%),[11],10%
same,Population Tubulin-Different-Phenotype (%),[11],2%
same,Total Cell Count,[11],2935
same,Population Apoptotic (%),[12],100%
same,Population Fragmented Nuclei (%),[12],28%
same,Population Healthy Nuclei (%),[12],65%
same,Population Hoechst High Intensity Objects (%),[12],25%
same,Population Membrane Permeable-Phenotype (%),[12],15%
same,Population Mitochondria Different-Phenotype (%),[12],9%
same,Population Mitotic Cells (%),[12],0%
same,Population Normal (%),[12],74%
same,Population Pyknosed Nuclei (%),[12],6%
same,Population Tubulin-Different-Phenotype (%),[12],81%
same,Total Cell Count,[12],66
